The results in this text go back to ChEMBL document CHEMBL1629456, “ApoA-I mimetic peptides promote pre-β HDL formation in vivo causing remodeling of HDL and triglyceride accumulation at higher dose” (Bioorg Med Chem, 2010).

In general, EC50 refers to the concentration needed to bring the measured effect to its halfway point. As a reminder, the IC50 is the midpoint of a concentration-inhibition curve. Low values mean greater potency in that assay, high ones weaker potency in that assay.

Calls of active or inactive are those of the source. The calls are words filed in the database; no cut-off is given here. Where a SMILES comes first, the peptide text is derived from it. [ ]: non-standard residue; d: D form. dGly(6-heptenyl) = C=CCCCCC[C@@H](N)C(=O)O; Ala(5-hexenyl) = C=CCCCCC[C@H](N)C(=O)O

Data set [1] relates to Mus musculus. Nature of the data set: Effect on triglyceride level in C57/BL6 mouse at 20 mg/kg, sc after 1 hr. Further details: dose 20 mg/kg. The settings on record: C57Bl/6. In kind it is functional, organism-based. An outline of the steps:
(§1)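 Male C57Bl/6 mice (≥12 weeks, chow-fed) given peptide subcutaneously in 50 mM mannitol/PBS vehicle. Serum was collected by cardiac puncture at 1 or 3 h, clotted 1 h at room temperature and spun at 10,000g. Serum triglyceride was measured by enzymatic colorimetric assay, with 3–5 animals per dose and time point.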

Data set [2] can be described thus: Plasma concentration in C57/BL6 mouse at 60 mg/kg, sc after 3 hrs. Further details: dose 60 mg/kg, route subcutaneous. In kind it is ADME, organism-based, C57Bl/6. In short, it runs like this:
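Male C57Bl/6 mice were dosed subcutaneously with peptide in 50 mM mannitol/PBS. Serum was taken by cardiac puncture, and peptide was measured by LC–MS/MS after acetonitrile protein precipitation.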

The test system of data set [3] is Mus musculus. Nature of the data set: Effect on triglyceride level in C57/BL6 mouse at 20 mg/kg, sc after 3 hrs. In kind it is functional, organism-based. Details: dose 20 mg/kg. Conditions: C57Bl/6. In short, it runs like this: as §1
In data set [4] the target is Phospholipid-transporting ATPase ABCA1 (Mus musculus, UniProt P41233). Nature of the data set: Induction of ABCA1-mediated [3H]cholesterol efflux in mouse RAW 264.7 macrophages after 24 hrs.
Sequence of Phospholipid-transporting ATPase ABCA1 (P41233 whole entry): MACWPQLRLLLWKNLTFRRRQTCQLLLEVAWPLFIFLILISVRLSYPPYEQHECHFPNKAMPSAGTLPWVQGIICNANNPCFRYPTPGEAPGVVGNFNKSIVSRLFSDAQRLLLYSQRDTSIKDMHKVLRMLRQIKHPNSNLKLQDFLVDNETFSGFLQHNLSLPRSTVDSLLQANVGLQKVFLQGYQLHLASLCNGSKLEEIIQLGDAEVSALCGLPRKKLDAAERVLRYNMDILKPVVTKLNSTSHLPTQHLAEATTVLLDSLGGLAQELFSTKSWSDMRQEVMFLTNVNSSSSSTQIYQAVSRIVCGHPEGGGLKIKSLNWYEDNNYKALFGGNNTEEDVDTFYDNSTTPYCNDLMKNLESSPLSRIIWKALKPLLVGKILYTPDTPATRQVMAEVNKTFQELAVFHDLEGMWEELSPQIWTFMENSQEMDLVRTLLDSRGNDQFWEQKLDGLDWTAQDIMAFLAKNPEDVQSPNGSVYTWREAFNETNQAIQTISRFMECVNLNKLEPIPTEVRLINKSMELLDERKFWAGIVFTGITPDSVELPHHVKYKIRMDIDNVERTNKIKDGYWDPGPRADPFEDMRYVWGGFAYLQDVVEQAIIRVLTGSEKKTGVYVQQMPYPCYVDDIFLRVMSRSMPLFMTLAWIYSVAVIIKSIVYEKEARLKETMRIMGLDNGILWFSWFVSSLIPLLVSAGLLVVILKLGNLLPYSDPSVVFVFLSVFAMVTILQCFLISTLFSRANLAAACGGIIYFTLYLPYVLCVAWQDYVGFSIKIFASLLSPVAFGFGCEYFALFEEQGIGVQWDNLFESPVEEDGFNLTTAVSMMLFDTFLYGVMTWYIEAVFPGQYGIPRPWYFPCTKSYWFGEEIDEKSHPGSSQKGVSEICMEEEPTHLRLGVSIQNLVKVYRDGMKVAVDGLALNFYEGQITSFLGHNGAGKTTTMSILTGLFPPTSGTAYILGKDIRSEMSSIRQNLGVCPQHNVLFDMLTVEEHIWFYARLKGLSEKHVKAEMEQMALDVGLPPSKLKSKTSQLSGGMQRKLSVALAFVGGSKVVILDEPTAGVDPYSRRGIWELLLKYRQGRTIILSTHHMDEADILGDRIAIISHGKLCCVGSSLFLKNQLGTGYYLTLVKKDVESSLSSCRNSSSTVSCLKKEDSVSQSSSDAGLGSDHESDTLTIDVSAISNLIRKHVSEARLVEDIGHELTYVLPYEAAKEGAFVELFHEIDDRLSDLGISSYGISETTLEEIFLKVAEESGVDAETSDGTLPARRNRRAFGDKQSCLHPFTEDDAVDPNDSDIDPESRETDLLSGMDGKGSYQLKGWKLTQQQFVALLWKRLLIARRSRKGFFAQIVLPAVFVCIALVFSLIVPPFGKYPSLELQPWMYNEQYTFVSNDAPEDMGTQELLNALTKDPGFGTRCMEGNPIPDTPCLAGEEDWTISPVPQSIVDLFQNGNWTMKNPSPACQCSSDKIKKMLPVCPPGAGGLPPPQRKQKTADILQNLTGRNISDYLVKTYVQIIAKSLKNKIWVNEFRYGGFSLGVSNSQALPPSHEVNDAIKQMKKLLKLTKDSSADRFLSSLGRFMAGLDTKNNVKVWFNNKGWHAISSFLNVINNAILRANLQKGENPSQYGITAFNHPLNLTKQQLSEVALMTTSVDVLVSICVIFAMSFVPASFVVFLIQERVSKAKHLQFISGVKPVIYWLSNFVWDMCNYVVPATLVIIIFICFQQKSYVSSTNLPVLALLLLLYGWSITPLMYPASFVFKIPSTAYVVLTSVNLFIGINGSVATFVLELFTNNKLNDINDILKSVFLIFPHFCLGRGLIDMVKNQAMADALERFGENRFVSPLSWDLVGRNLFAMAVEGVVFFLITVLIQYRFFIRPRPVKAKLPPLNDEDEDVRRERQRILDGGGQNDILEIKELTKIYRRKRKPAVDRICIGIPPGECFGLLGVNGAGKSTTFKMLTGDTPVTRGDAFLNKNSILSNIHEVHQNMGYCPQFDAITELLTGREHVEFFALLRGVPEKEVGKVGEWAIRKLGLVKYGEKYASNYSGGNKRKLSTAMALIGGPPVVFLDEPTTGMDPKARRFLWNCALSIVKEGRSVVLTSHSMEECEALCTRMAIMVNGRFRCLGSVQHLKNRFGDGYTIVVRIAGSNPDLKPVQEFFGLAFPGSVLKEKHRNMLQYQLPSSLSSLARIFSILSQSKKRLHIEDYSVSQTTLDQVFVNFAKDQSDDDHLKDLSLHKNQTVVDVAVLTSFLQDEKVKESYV
The subject of data set [5] is Mus musculus. Nature of the data set: Effect on triglyceride level in C57/BL6 mouse at 60 mg/kg, sc after 1 hr. In kind it is functional, organism-based. Further details: dose 60 mg/kg. Conditions: C57Bl/6. In short, it runs like this: as §1
Data set [6] concerns the target Lipoprotein lipase (Bos taurus) (UniProt P11151). Nature of the data set: Inhibition of Lipoprotein lipase in vitro.
Data set [7] has as its system Mus musculus. Nature of the data set: Decrease in HDL cholesterol level in C57/BL6 mouse at 30 mg/kg, sc after 24 hrs by FPLC. In kind it is functional, organism-based. Further details: dose 30 mg/kg. The settings on record: C57Bl/6. An outline of the steps:
(§2)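 Male C57Bl/6 mice (≥12 weeks, chow-fed) dosed subcutaneously with peptide in vehicle (50 mM mannitol in PBS); serum collected by cardiac puncture at time points post-dose. Serum was pooled (three animals per pool), given protease and lipase inhibitors, filtered, and fractionated by Superose 6 FPLC in PBS pH 7.4 with 1 mM EDTA at 0.2 ml/min. Cholesterol and triglyceride in fractions were measured by enzymatic colorimetry.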

Data set [8] has as its system Mus musculus. Put plainly: Increase in VLDL cholesterol level in C57/BL6 mouse at 30 mg/kg, sc by FPLC. In kind it is functional, organism-based. Details: dose 30 mg/kg. Conditions: C57Bl/6. In short, it runs like this: as §2
Data set [9] deals with Mus musculus. Put plainly: Increase in VLDL triglyceride level in C57/BL6 mouse at 100 mg/kg, sc by FPLC. In kind it is functional, organism-based. Conditions: C57Bl/6. Further details: dose 100 mg/kg. An outline of the steps: as §2
Data set [10] relates to Mus musculus. Put plainly: Induction of hypertriglyceridemia in C57/BL6 mouse at 30 mg/kg, sc by FPLC. In kind it is functional, organism-based. Details: dose 30 mg/kg. The settings on record: C57Bl/6. An outline of the steps:
as §2

The test system of data set [11] is Mus musculus. Put plainly: Effect on TG content of HDL in C57/BL6 mouse at 100 mg/kg, sc after 24 hrs by FPLC. In kind it is functional, organism-based. Details: dose 100 mg/kg. Conditions: C57Bl/6. In short, it runs like this:
as §2

Data set [12] relates to Plasma. Put plainly: Induction of pre-beta HDL formation in human plasma after 2 hrs by ELISA. In kind it is functional, cell-free. In short, it runs like this:
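Increasing peptide concentrations were incubated with normal human plasma at 37 °C for 2 h. Pre-β HDL was quantified by a commercial human pre-β HDL ELISA.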
In general terms: An ELISA detects its analyte on a solid surface through an enzyme-linked reagent.

The test system of data set [13] is Mus musculus. Put plainly: Increase in VLDL triglyceride level in C57/BL6 mouse at 30 mg/kg, sc by FPLC. The settings on record: C57Bl/6. In kind it is functional, organism-based. Further details: dose 30 mg/kg. An outline of the steps: as §2
Data set [14] is filed under the species Mus musculus. Put plainly: Induction of pre-beta HDL formation in C57/BL6 mouse plasma at 0.25 mg/ml after 2 hrs by FPLC. In kind it is functional. The settings on record: C57Bl/6. An outline of the steps:
(§3)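 Peptide was added to C57Bl/6 mouse plasma (final 0.25 mg/ml) or human plasma (final 0.5 mg/ml) and incubated at 37 °C. Lipoproteins were fractionated by Superose 6 FPLC in PBS pH 7.4 with 1 mM EDTA. Cholesterol was measured by enzymatic colorimetry and peptide by LC–MS against an internal standard.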

Data set [15] has as its system Plasma. Put plainly: Induction of pre-beta HDL formation in mouse plasma after 2 hrs by ELISA. In kind it is functional, cell-free.
In data set [16] the target is Phospholipid-transporting ATPase ABCA1 (Mus musculus) (UniProt P41233). Nature of the data set: Induction of ABCA1-mediated [3H]cholesterol efflux in mouse J774 macrophages. Conditions: TDE = time-dependent effect. An outline of the steps:
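Ex vivo serum efflux. J774 macrophages were labeled with [3H]cholesterol for 24 h, then equilibrated 18 h in 0.2% BSA, with or without cpt-cAMP. Cells were incubated 4 h at 37 °C with 2% serum from peptide-dosed apoe-/- mice (60 mg/kg sc). Fractional efflux was media [3H] over total at time zero; ABCA1-dependent efflux = cAMP-treated minus untreated.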

Data set [17] relates to Mus musculus. Nature of the data set: Decrease in HDL cholesterol level in C57/BL6 mouse at 100 mg/kg, sc after 24 hrs by FPLC. The settings on record: C57Bl/6. In kind it is functional, organism-based. Details: dose 100 mg/kg. An outline of the steps:
as §2

Data set [18] concerns Mus musculus. Nature of the data set: Induction of pre-beta HDL formation in apoe deficient mouse assessed as increase in circulating pre-beta HDL at 60 mg/kg, sc after 2 hrs by FPLC. In kind it is functional, organism-based. Details: dose 60 mg/kg. Conditions: TDE = time-dependent effect.
Data set [19] deals with Mus musculus. Put plainly: Increase in VLDL cholesterol level in C57/BL6 mouse at 100 mg/kg, sc by FPLC. The settings on record: C57Bl/6. Further details: dose 100 mg/kg. In kind it is functional, organism-based. In short, it runs like this: as §2
The test system of data set [20] is Mus musculus. Nature of the data set: Effect on TG content in HDL in C57/BL6 mouse at 30 mg/kg, sc after 24 hrs by FPLC. Further details: dose 30 mg/kg. In kind it is functional, organism-based. Conditions: C57Bl/6. In short, it runs like this:
as §2

Data set [21] deals with Mus musculus. Put plainly: Induction of hypertriglyceridemia in C57/BL6 mouse at 100 mg/kg, sc by FPLC. In kind it is functional, organism-based. Details: dose 100 mg/kg. Conditions: C57Bl/6. In short, it runs like this: as §2
For data set [22], the system named is Plasma. Nature of the data set: Induction of pre-beta HDL formation in human plasma at 0.5 mg/ml after 2 hrs by FPLC. In kind it is functional, cell-free. In short, it runs like this: as §3
The test system of data set [23] is Mus musculus. Put plainly: Effect on triglyceride level in C57/BL6 mouse at 60 mg/kg, sc. In kind it is functional, organism-based. Conditions: C57Bl/6, TDE = time-dependent effect. Further details: dose 60 mg/kg. An outline of the steps:
as §1

Sequence of Phospholipid-transporting ATPase ABCA1 (Mus musculus) (P41233 whole entry): as above

`C=CCCCCC[C@H](NC(=O)[C@H](CCC(=O)O)NC(=O)[C@H](CC(N)=O)NC(=O)[C@H](CC(C)C)NC(=O)[C@H](CCCCN)NC(=O)[C@H](CCC(=O)O)NC(=O)[C@H](CCCNC(=N)N)NC(=O)[C@@H](CCCCCC=C)NC(=O)[C@H](CCC(=O)O)NC(=O)[C@H](CC(=O)O)NC(=O)[C@H](CC(C)C)NC(=O)[C@H](CCCCCC=C)NC(=O)[C@@H]1CCCN1C(C)=O)C(=O)N[C@@H](CC(C)C)C(=O)N[C@@H](CCC(=O)O)C(=O)N[C@@H](C)C(=O)N[C@@H](CC(C)C)C(=O)N[C@@H](CCCCN)C(=O)N[C@@H](CCC(N)=O)C(=O)N[C@@H](CCCCN)C(=O)N[C@@H](CC(C)C)C(=O)N[C@@H](CCCCN)C(N)=O` (Ac-P[Ala(5-hexenyl)]LDE[dGly(6-heptenyl)]REKLNE[Ala(5-hexenyl)]LEALKQKLK-NH2): the outcome in the data set on Mus musculus [1], in the data set with Mus musculus [3] and with Mus musculus [5] was inactive. The concentration at 3 h in [2] came out at 55 µM. Besides, in data set [4], the EC50 is 0.9 µM. In addition, the midpoint of inhibition in data set [6], the IC50, lay at 21 µM.
For the compound `C=CCCCCC[C@H](NC(=O)[C@H](CCC(=O)O)NC(=O)[C@H](CC(N)=O)NC(=O)[C@H](CC(C)C)NC(=O)[C@H](CCCCN)NC(=O)[C@H](CCC(=O)O)NC(=O)[C@H](CCCNC(=N)N)NC(=O)[C@H](CCCCCC=C)NC(=O)[C@H](CCC(=O)O)NC(=O)[C@H](CC(=O)O)NC(=O)[C@H](CC(C)C)NC(=O)[C@@H](NC(=O)[C@@H]1CCCN1C(C)=O)C(C)C)C(=O)N[C@@H](CC(C)C)C(=O)N[C@@H](CCC(=O)O)C(=O)N[C@@H](C)C(=O)N[C@@H](CC(C)C)C(=O)N[C@@H](CCCCN)C(=O)N[C@@H](CCC(N)=O)C(=O)N[C@@H](CCCCN)C(=O)N[C@@H](CC(C)C)C(=O)N[C@@H](CCCCN)C(N)=O` (Ac-PVLDE[Ala(5-hexenyl)]REKLNE[Ala(5-hexenyl)]LEALKQKLK-NH2), the outcome with Mus musculus [7], with Mus musculus [8], in the data set on Mus musculus [9], in the data set with Mus musculus [13], in the data set listed under Mus musculus [14] and with Mus musculus [17] was Active. The result in the data set with Mus musculus [19], in the data set on Mus musculus [21] and with Plasma [22] was Active. Moreover, the outcome in the data set on Mus musculus [1], in the data set with Mus musculus [10], in the data set on Mus musculus [11], in the data set on Mus musculus [3], in the data set with Mus musculus [5] and in the data set on Mus musculus [20] was inactive. The compound also showed a concentration at 3 h in [2] of 124 µM. The Activity result with Plasma [12] was “Dose-dependent effect”; with Plasma [15] it was “Dose-dependent effect”; in [16], “tde”; in the data set with Mus musculus [18] it was “tde”. The compound further displayed an EC50 in [4] of 0.4 µM. The same compound registered an IC50 in data set [6] of 60 µM.
Take Ac-PVLDEFREKLNEELEALKQKLK-NH2: the result with Plasma [12] was inactive. Also, in the data set on Mus musculus [23], the Activity result was “tde”. In [6], this compound registered an IC50 of 477 µM.
Regarding `C=CCCCCC[C@H](NC(=O)[C@H](CCC(N)=O)NC(=O)[C@H](CCCCN)NC(=O)[C@H](CC(C)C)NC(=O)[C@H](C)NC(=O)[C@H](CCC(=O)O)NC(=O)[C@H](CC(C)C)NC(=O)[C@H](CCCCCC=C)NC(=O)[C@H](CCC(=O)O)NC(=O)[C@H](CC(N)=O)NC(=O)[C@H](CC(C)C)NC(=O)[C@H](CCCCN)NC(=O)[C@H](CCC(=O)O)NC(=O)[C@H](CCCNC(=N)N)NC(=O)[C@@H](CCCCCC=C)NC(=O)[C@H](CCC(=O)O)NC(=O)[C@H](CC(=O)O)NC(=O)[C@H](CC(C)C)NC(=O)[C@@H](NC(=O)[C@@H]1CCCN1C(C)=O)C(C)C)C(=O)N[C@@H](CC(C)C)C(=O)N[C@@H](CCCCN)C(N)=O` (Ac-PVLDE[dGly(6-heptenyl)]REKLNE[Ala(5-hexenyl)]LEALKQ[Ala(5-hexenyl)]LK-NH2), the result in the data set with Mus musculus [1], in the data set on Mus musculus [3] and in the data set on Mus musculus [5] was inactive. Besides, the concentration at 3 h in data set [2] was 49 µM. Also, the Activity result in the data set on Plasma [12] is “Dose-dependent effect”. This compound also displayed an EC50 in [4] of 1 µM. In data set [6], this compound displayed an IC50 of 40 µM.
